Assay outcomes as filed in PubChem BioAssay.
FLuc stim CS = FLuc activators, initial screening, artefact control for FLuc-dependent activation tests, biochemical, ATPlite luminescence. Luciferin 4-monooxygenase (Photinus pyralis), P08659. ATPlite luciferase biochemical, 10 min; 0 = ATP-free wells, 1 = DMSO control. activation factor at 10 µM. 200,000 tested, under 10 active. AID 1027, 2008;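 active = luciferase activation factor, scaled between plate controls, of at least 2 with compound at 10 µM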
Target sequence (P08659 whole entry, looked up): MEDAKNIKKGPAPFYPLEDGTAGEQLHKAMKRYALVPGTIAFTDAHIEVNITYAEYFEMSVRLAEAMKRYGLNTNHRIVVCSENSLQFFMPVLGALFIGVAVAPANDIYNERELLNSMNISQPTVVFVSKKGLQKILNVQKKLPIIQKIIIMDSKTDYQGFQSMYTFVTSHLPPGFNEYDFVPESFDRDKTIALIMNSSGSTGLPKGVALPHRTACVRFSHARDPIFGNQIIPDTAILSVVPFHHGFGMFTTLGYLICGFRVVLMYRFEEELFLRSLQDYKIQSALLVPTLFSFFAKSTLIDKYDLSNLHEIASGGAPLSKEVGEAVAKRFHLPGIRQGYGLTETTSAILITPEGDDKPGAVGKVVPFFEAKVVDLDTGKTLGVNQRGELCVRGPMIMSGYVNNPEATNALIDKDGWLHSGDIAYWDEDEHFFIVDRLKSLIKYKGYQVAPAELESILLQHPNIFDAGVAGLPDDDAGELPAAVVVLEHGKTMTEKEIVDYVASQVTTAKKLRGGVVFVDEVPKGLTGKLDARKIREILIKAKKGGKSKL
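Material: luciferase plus luciferin reagent, cell-free. Medium: PBS buffer for ATP. Also added: ATP substrate, dispensed from a 10.24 µM working solution in PBS. Doses: test compounds dosed from 2 mM stocks in 100% DMSO. Incubation: 10 min post-reagent at room temperature. Technique: light output (luminescence). Read-out basis: luminescence gain marking luciferase activators.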
TRAIL sens C8 = viability loss with TRAIL in NB7+C8 cells, primary screen, TRAIL sensitizer project, cell-based, ATPlite luminescence; inhibition (viability loss, TRAIL sensitization), % at 10 µM; hit rate 1% among 360,000; AID 624354, 2012;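 active = compounds causing at least 50% loss of cell viability in the single-dose screen, relative to plate controls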
PPC-1+TRAIL kill = compounds killing PPC-1 cancer cells with TRAIL present, primary screen, TRAIL potentiator project, ATPLite luminescence, uHTS; PPC-1 cells + TRAIL, ATPLite viability luminescence; cell killing (% activity), % at 4 µM or 5 µM; hit rate 0.41% among 220,000;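 active = cell killing above 50% in the first pass at 4 µM, then a duplicate retest at 5 µM averaging 50% or more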;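 also: plate controls were cells with TRAIL plus DMSO for no effect and medium-only wells lacking cells for full effect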
FLuc inh counter = firefly luciferase enzyme inhibitors, primary screen, artefact control for luciferase-based inhibitor screens, biochemical, luminescence, ATPLite. Luciferin 4-monooxygenase (Photinus pyralis), P08659. 10 min. inhibition, % at 10 µM. hit rate 1.5% among 200,000. AID 1006, 2008;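 active = inhibition above about 50% when tested at 10 µM, limit read from the data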
The depositor's hits bear a star; . = not tested or not shown. Sampled rows, rich in hits. Any-hit rate of the full collection: about 1.5%.

SMILES	FLuc stim CS	TRAIL sens C8	PPC-1+TRAIL kill	FLuc inh counter
CC(C)(C)c1ccc(S(=O)(=O)N(CCCN2CCOCC2)Cc2cccs2)cc1	1	-9	16	-1
COC(=O)c1ccccc1S(=O)(=O)N1CCC(C(=O)Nc2ccc(N3CCOCC3)cc2)CC1	.	5	.	.
Cc1ccc(S(=O)(=O)CCC(=O)OCC(=O)NC2CCS(=O)(=O)C2)cc1 (stereo unspecified)	.	6	.	.
CCNC(=S)NNC(=O)c1cc(-c2cccc(OCC)c2)nc2ccccc12	0.4	8	16	58*
O=S(=O)(c1cc(Cl)ccc1Cl)N1CCN(c2ccccn2)CC1	.	4	.	.
O=C1C(C=NCc2cccnc2)=C(O)c2ccccc21	0.3	24	-7	68*
CCCCCc1cc(=O)oc2c(C(CCN(CC)CC)c3cc(OC)c(OC)c(OC)c3)c(OC)cc(OC)c12 (stereo unspecified)	.	75*	13	.
O=C(CC1C(=O)NCCN1Cc1cccc(F)c1)NCCCCCN1CCOCC1 (stereo unspecified)	.	-1	.	.
COc1ccc(/C=N/OCc2ccc(Br)cc2)c(OC)c1	.	5	.	.
Cc1ccnc(NC(=O)CCC(=O)c2cccs2)c1	.	79*	.	.
COc1cc2cnc(-c3ccccc3)cc2cc1OC	.	7	.	.
Cc1ccsc1C=C1C(=O)c2ccccc2C1=O	0.3	-18	8	73*
CCc1cccc(NC(=O)CCCn2nc(C)c3c(C)n(-c4ccccc4)nc3c2=O)c1	.	11	.	.
O=C1C(c2ccncc2)=C(O)c2ccccc21	0.2	54*	25	83*
CCc1ccc(S(=O)(=O)/N=C2\C=C(Nc3ccc(C(=O)O)cc3)C(=O)c3ccccc32)cc1	.	29	.	.
CSc1nc(N)n2nc(-c3ccc(Cl)cc3)cc2n1	.	45*	19	.
O=C1/C(=C/c2ccc(O)cc2)CCc2ccc([N+](=O)[O-])cc21	1.1	24	17	-6
N/C(CS(=O)(=O)c1ccccn1)=N\OC(=O)c1ccc(Cl)cc1	.	19	0	.
CN(C)c1ccc(/C=C2/NC(=O)NC2=O)cc1	0.3	41	36	73*
COc1cc(/C=N/Nc2nncc3ccccc23)cc(OC)c1OC	.	31	.	.
c1ccc2c(-c3cn4ccccc4n3)c[nH]c2c1	0.8	.	28	22
O=C(Nc1ccncc1)C1COc2ccccc2O1 (stereo unspecified)	1	10	18	-2
O=C(CNC(=O)c1ccccc1F)N/N=C/c1cc(Br)ccc1OC(=O)/C=C/c1ccco1	1	53*	28	-3
Cc1noc(C)c1S(=O)(=O)N(C)C[C@H]1OCc2cnnn2CCCC(=O)N([C@H](C)CO)C[C@H]1C	.	1	.	.
COc1cccc(C(=O)/C=C2\Sc3ccccc3N2C)c1	0.2	51*	50	79*
SMILES	FLuc stim CS	TRAIL sens C8	PPC-1+TRAIL kill	FLuc inh counter
CCCC[n+]1ccn(C2=C([O-])c3ccccc3C(=O)/C2=N\S(=O)(=O)c2ccc(Br)cc2)c1	1	56*	25	2
O=C(COC(=O)c1cccs1)c1ccc2c(c1)OCCO2	0	43	42	95*
C/C(=N/NC(=O)c1ccc(Br)o1)c1cccs1	.	-3	.	.
O=C(O)c1ccccc1C(=O)c1ccc2c(c1)CCC2	.	4	.	.
COc1ccc(-c2ccc3c(c2)S(=O)(=O)c2cccc(C(=O)NCCOc4ccccc4Cl)c2C3=O)cc1OC	.	76*	.	.
CN(/N=C/c1cccnc1)c1cnc2ccccc2n1	0.5	31	10	51*
CC(O)(c1cccnc1)c1nc(-c2cccc(C#N)c2)cs1 (stereo unspecified)	.	2	.	.
CN(C)c1ccc(C=c2c3ccccc3n3c2cc(-c2ccccc2)[n+]3C)cc1	.	54*	.	.
O=C(N/N=C/c1c[nH]c2ccccc12)c1ccc2c(c1)OCCO2	.	76*	44	.
Cc1ccc(/C=C/C(=O)c2c(C)nc3ccccn23)cc1	0.5	22	7	54*
Cc1[nH]nc2nc(SCC(=O)NCCC3=CCCCC3)n(-c3ccc(Br)cc3)c(=N)c12	.	80*	.	.
Clc1ccc(-c2cn3cccnc3n2)cc1	0.6	17	6	36
COc1ccc(/C=C(\C#N)C(=O)Nc2ccccn2)cc1	.	3	.	.
Cc1ccc(N/N=C(\C#N)C(=N)N2CCCCC2)cc1	.	14	28	.
COc1ccc(OC)c(/C=C/C(=O)c2ccc3c(c2)OCCO3)c1	.	65*	.	.
CCCCOCCCNC(=O)C[C@@H]1C[C@@]2(C(=O)OC)CCCCC=C2N(CCc2ccc(OC)c(OC)c2)C1=O	.	9	.	.
CCOc1ccc(CCN2C(=S)N([C@@H](CC(C)C)CN3CCC[C@@H]3CN3C(=S)NC[C@@H]3Cc3ccccc3)C[C@@H]2Cc2ccc(O)cc2)cc1	.	6	.	.
COc1cc2c(Cc3ccccc3)cncc2cc1O	.	-1	.	.
O=C(O)c1ccc(-c2cccc([N+](=O)[O-])c2)o1	.	4	12	.
O=C(Nc1nccs1)c1cc(S(=O)(=O)N2CCOCC2)ccc1Cl	1	4	60*	-1
CS(=O)(=O)c1cnc2c(-c3ccsc3)cnn2c1N	0.4	9	43	62*
CCOc1cccc2cc(-c3cn4cc(C)ccc4n3)c(=O)oc12	0.3	66*	46	68*
COc1ccc(NC(=O)CCC(=O)c2cc(C)sc2C)cc1	.	-10	.	.
O=C(NCc1cc(C(F)(F)F)ccc1Cl)c1cccc2c1C(=O)c1ccc(N3CCC(N4CCCCC4)CC3)cc1S2(=O)=O	.	96*	.	.
CCOc1ccccc1NC(=O)c1nc(S(=O)(=O)Cc2cccc(C)c2)ncc1Cl	.	93*	.	.
SMILES	FLuc stim CS	TRAIL sens C8	PPC-1+TRAIL kill	FLuc inh counter
Cc1c(C)c2ccc(OCC(=O)Nc3ccccn3)c(C)c2oc1=O	.	93*	.	.
CN1N=C2c3ccccc3CCC2C1c1ccc(Cl)cc1 (stereo unspecified)	.	-8	18	.
NC(C(=O)O)C1CC(Cl)=NO1 (stereo unspecified)	1.1	.	8	-7
Cc1cc(/C=N/NC(=O)C(=O)NCc2ccccn2)c(C)n1-c1ccccc1	0.4	33	14	58*
COc1ccc2cc(CNCCOCCOCCNCc3ccc4cc(OC)ccc4c3)ccc2c1	.	88*	.	.
Cc1ccccc1C(=O)Nc1ccccc1C(=O)N/N=C\c1ccco1	0.8	-1	6	23
CCc1ccc(Nc2nnc(SCC(=O)c3c(N)n(C4CC4)c(=O)[nH]c3=O)s2)cc1	.	61*	.	.
COc1ccc(C(=O)NCCNc2ccccc2[N+](=O)[O-])cc1	0.4	38	48	62*
CCOC(=O)C1=C(COC(=O)Cc2c(F)cccc2Cl)NC(=O)NC1C (stereo unspecified)	.	-12	.	.
Cc1ccc(C(=O)NCCc2ccccc2)cc1	.	64*	.	.
